Measurements: publication PMC4480188 (Experimental parasitology, 2015)
Where “and” joins values, the source holds several entries; their conditions need not be identical. Equal values may be shown once. Entries after “also recorded” stand apart in the source; their conditions may differ. Read-outs that look alike come from different tables or passages of the source. Marks after values point to notes of the source that are not given here.

How the values were obtained:
[1] = tested on: human normal skin fibroblast FF 2441 cells; conditions: read-out: IC50, FF 2441 cells; MTS assay, ± SEM; ref Robertson et al. (2014); cited from earlier work
[2] = tested on: human metastatic melanoma UACC 903 cells; conditions: read-out: IC50, UACC 903 cells; MTS assay, ± SEM; ref Robertson et al. (2014); cited from earlier work
[3] = tested on: P. falciparum 3D7; experiment: Antimalarial activity by SYBR Green assay; type: cell-based, Plasmodium falciparum; conditions: for IC50: mean of three independent experiments ± SEM; for Antimalarial activity: summary of IC50 results
[4] = tested on: P. falciparum 3D7 parasites (asexual stage, ring stage); type: cell-based, Plasmodium falciparum; conditions: for Antimalarial activity, ranking among the three compounds tested: 2.5-20 μM, 24-72 h, microscopy
Method in brief: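 Sorbitol-synchronized P. falciparum 3D7 in human erythrocytes (37 °C, 5% O2/5% CO2/90% N2) was treated at ring stage (8–10 h post-invasion, 4–6% parasitemia) with 2.5, 5, 10 or 20 μM test compound, or left untreated. Aliquots were taken at 24, 48 and 72 h for Giemsa-stained thin smears. Percent parasitemia and stage (rings, trophozoites, schizonts) were scored by light microscopy.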

[5] = tested on: P. falciparum gametocytes; type: cell-based, Plasmodium falciparum; conditions: 48 h
Method in brief: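 Gametocytes came from P. falciparum cultured continuously for 6–8 weeks at >10% parasitemia, with weekly sorbitol synchronization, in human erythrocytes at 37 °C under 5% O2/5% CO2/90% N2. Gametocyte cultures were exposed to test compound at 10 or 20 μM for 48 h alongside untreated controls. Giemsa-stained smears of culture pellets were then examined by light microscopy for gametocyte morphology.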

[6] = 2.5 μM, 48 h, treated at ring stage
[7] = 2.5 μM, 72 h, treated at ring stage
[8] = 5 μM, 24 h, treated at ring stage
[9] = 5 μM, 48 h, treated at ring stage
[10] = 5 μM, 72 h, NVP = no viable parasites
[11] = 10 μM, 24 h, treated at ring stage
[12] = 10 μM, 48 h, ring-stage (R) parasites
[13] = 10 μM, 72 h, NVP = no viable parasites
[14] = 20 μM, 24 h, NVP = no viable parasites
[15] = 20 μM, 48 h, ring-stage (R) parasites, NVP = no viable parasites
[16] = 20 μM, 72 h, NVP = no viable parasites
[17] = up to 20 μM, 48 h, ring stage treated

| SMILES | IC50 [1] [µM] | IC50 [2] [µM] | IC50 ([3]; read-out: IC50, 3D7, 72 h) | Antimalarial activity [3] | Inhibition of parasite growth ([3]; 20 μM, 72 h) | Percent parasitemia and parasite growth stage [4, 6] | Percent parasitemia and parasite growth stage [4, 7] | Percent parasitemia and parasite growth stage [4, 8] | Percent parasitemia and parasite growth stage [4, 9] | Percent parasitemia and parasite growth stage [4, 10] | Percent parasitemia and parasite growth stage [4, 11] | Percent parasitemia and parasite growth stage [4, 12] | Percent parasitemia and parasite growth stage [4, 13] | Percent parasitemia and parasite growth stage [4, 14] | Percent parasitemia and parasite growth stage [4, 15] | Percent parasitemia and parasite growth stage [4, 16] | Antimalarial activity, ranking among the three compounds tested [4] | Inhibition of parasite growth [3, 17] | other results |
| --- | --- | --- | --- | --- | --- | --- | --- | --- | --- | --- | --- | --- | --- | --- | --- | --- | --- | --- | --- |
| CC(C)c1ccc2c(c1)CCC1C(C)(CNC(=O)c3ccccc3)CCCC21C (stereo not drawn) [2d, N-dehydroabietylbenzamide] | > 100 | > 100 | 0.36 ± 0.13 µM | good to excellent antimalarial activity; also recorded: most potent antimalarial activity | – | – | – | – | – | – | – | – | – | – | – | – | – | – | – |
| CC(C)c1ccc2c(c1)CC[C@H]1[C@](C)(CNC(c3ccccc3)(c3ccccc3)c3ccccc3)CCC[C@]21C [2f] | > 100 | > 100 | ~90.6 µM and 90.6 µM | – | not inhibitory | – | – | – | – | – | – | – | – | – | – | – | – | – | – |
| CCC(=O)NCC1(C)CCCC2(C)c3ccc(C(C)C)cc3CCC12 (stereo not drawn) [2c, N-dehydroabietylpropionamide] | > 100 | 89.4 ± 3.3 | 13.3 ± 0.44 µM | good to excellent antimalarial activity | complete inhibition | – | – | – | – | – | – | – | – | – | – | – | – | – | – |
| CC(C)C1=CC2=CC[C@@H]3[C@](C)(CCC[C@@]3(C)C(=O)O)[C@H]2CC1 [compound 3, abietic acid] | > 100 | > 100 | – | – | – | 21.6 ± 1.0 (R) % | 20.6 ± 1.2 (T) % | 6.0 ± 0.3 (T) % | 22.0 ± 1.3 (R) % | 20.6 ± 0.4 (T) % | 5.7 ± 0.3 (T) % | 22.3 ± 0.6 (R) % | 20.0 ± 0.2 (T) % | 5.9 ± 0.4 (T) % | 20.6 ± 0.9 (R) % | 15.1 ± 0.3 (T) % | negligibly active | negligible activity | Effect on parasite growth ([4]; 20 μM, second life cycle): noticeably inhibit parasite growth; Effect on parasite growth ([4]; 2.5, 5, and 10 μM, 72 h culturing period): no effect on parasite growth; IC50 ([3]; Plasmodium falciparum, 3D7, 72 h, read-out: IC50, 3D7, 72 h): ~82 µM; Gametocidal effect ([5]; 10 and 20 μM): no activity; also recorded: no effect on gametocytes |
| CC(C)c1ccc2c(c1)CC[C@H]1[C@](C)(CN)CCC[C@]21C [compound 1, dehydroabietylamine] | 8.9 ± 0.68 | 1.4 ± 0.24 | 1.8 ± 0.22 µM | – | – | 10.3 ± 1.3 (R) % | 9.1 ± 0.5 (T) ^b % | 5.5 ± 0.3 (T) % | 6.1 ± 1.5 (T, S, R) % | NVP | 3.3 ± 0.3 (T) % | – | NVP | NVP^c | NVP | NVP | most active | efficiently inhibited parasite growth in a dose dependent manner | Parasites developed into trophozoites ([4]; 10 μM, 24 h treatment): ~ 60%; Remaining trophozoites still at the trophozoite and schizont stages, unhealthy ([4]; 10 μM, 48 h): ~ 73%; Percent parasitemia and parasite growth stage ([4]; 10 μM, 48 h, ring-stage (R) parasites, listed as Dehydroabietylamine): 2.5 ± 0.2%; Percent parasitemia and parasite growth stage ([4]; 10 μM, 48 h, ring-stage (R) parasites, listed as dehydroabietylamine): ~ 2.5%; Trophozoites matured into healthy schizonts ([4]; 10 μM, by 48 h): ~ 27%; Effect on parasite development ([4]; 20 μM, 24 h): completely inhibited parasite development into trophozoites; Gametocidal effect ([5]; 10 μM): gametocytes shrunk and condensed into non-viable, rounded condensed bodies; Gametocidal effect ([5]; 20 μM): completely lysed gametocytes |
| CC(C)C1=CC2=CC[C@H]3[C@](C)(CN)CCC[C@]3(C)[C@H]2CC1 [4d, abietylamine] | 8.3 ± 0.41 | 2.1 ± 0.25 | 8.2 ± 0.48 µM | – | – | 20.4 ± 1.3 (R) % | 10.0 ± 0.5 (T) % | 6.0 ± 0.4 (T) % | 16.1 ± 1.5 (R) % | 9.0 ± 0.4 (T) ^b % | 4.3 ± 0.4 (T) % | 10.1 ± 0.6% | 8.3 ± 0.1 (T) ^b % | 3.7 ± 0.3 (T) % | – | NVP ^b | moderately active | – | Inhibition of parasite growth ([4]; 2.5 μM, by 72 h): about 50%; Parasites developed into trophozoites ([4]; 20 μM, 24 h period): ~ 60%; Percent parasitemia and parasite growth stage ([4]; 20 μM, 48 h, ring-stage (R) parasites, NVP = no viable parasites, listed as Abietylamine): 2.4 ± 0.5%; Percent parasitemia and parasite growth stage ([4]; 20 μM, 48 h, ring-stage (R) parasites, NVP = no viable parasites, listed as abietylamine): ~ 2.4%; Parasites at the trophozoite and schizont stages ([4]; 20 μM, 48 h, share of those that developed into trophozoites): ~ 45%; Effect on parasites ([4]; 20 μM, by 72 h): completely killed the parasites |
